Laboratory results from ChEMBL document CHEMBL4304834, “3-Amino-chromanes and Tetrahydroquinolines as Selective 5-HT2B, 5-HT7, or σ1 Receptor Ligands” (ACS Med Chem Lett, 2019).
Activity calls are given as the source filed them. No cut-off for these calls is given here.

Experiments:
[1] = molecular target: 5-hydroxytryptamine receptor 7 (Homo sapiens, UniProt P34969); experiment: Displacement of [3H]-LSD from human recombinant 5-HT7 receptor expressed in stable HEK cells after 90 mins by microbeta scintillation counting method; assay type: cell-based; conditions: read-out: pKi (converted)
Outline: (§1)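 Run by NIMH Psychoactive Drug Screening Program. Otherwise, competition binding curves are generated and pKi is taken from a sigmoidal curve fit. Data are either triplicate measurements within one experiment, with the error from the fit, or the mean of repeated experiments, each run in triplicate.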

[2] = molecular target: T1, Sigma intracellular receptor 2 (Homo sapiens, UniProt Q5BJF2); experiment: Displacement of […] from human recombinant sigma2 receptor expressed in HEKT cells after 90 mins by microbeta scintillation counting method; assay type: cell-based; outline: as §1
[3] = molecular target: T2, 5-hydroxytryptamine receptor 2B (Homo sapiens, UniProt P41595); experiment: Displacement of [3H]-LSD from human recombinant 5-HT2B receptor stably expressed in HEK cells after 90 mins by microbeta scintillation counting method; assay type: cell-based; outline: as §1
[4] = molecular target: Sigma non-opioid intracellular receptor 1 (Homo sapiens, UniProt Q99720); experiment: Displacement of [3H]-Pentazocine from human recombinant sigma1 receptor expressed in HEKT cells after 90 mins by microbeta scintillation counting method; assay type: cell-based
Homo sapiens [5] = species on record: Homo sapiens; experiment: Selectivity index, ratio of Ki for human recombinant sigma2 receptor to Ki for human recombinant 5-HT2B receptor
Outline: (§2)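 Both Ki values in each ratio come from NIMH Psychoactive Drug Screening Program radioligand binding. […] Other targets were given full binding curves, measured in triplicate, and Ki was taken from a sigmoidal curve fit. Some values were repeated in duplicate or triplicate independent experiments.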

[6] = molecular target: T3, 5-hydroxytryptamine receptor 1A (Homo sapiens, UniProt P08908); experiment: Displacement of [3H]-Way100635 from human recombinant 5-HT1A expressed in stable CHO cells after 90 mins by microbeta scintillation counting method; assay type: cell-based; conditions: read-out: pKi (converted); outline: as §1
T3 sequence (P08908 whole entry): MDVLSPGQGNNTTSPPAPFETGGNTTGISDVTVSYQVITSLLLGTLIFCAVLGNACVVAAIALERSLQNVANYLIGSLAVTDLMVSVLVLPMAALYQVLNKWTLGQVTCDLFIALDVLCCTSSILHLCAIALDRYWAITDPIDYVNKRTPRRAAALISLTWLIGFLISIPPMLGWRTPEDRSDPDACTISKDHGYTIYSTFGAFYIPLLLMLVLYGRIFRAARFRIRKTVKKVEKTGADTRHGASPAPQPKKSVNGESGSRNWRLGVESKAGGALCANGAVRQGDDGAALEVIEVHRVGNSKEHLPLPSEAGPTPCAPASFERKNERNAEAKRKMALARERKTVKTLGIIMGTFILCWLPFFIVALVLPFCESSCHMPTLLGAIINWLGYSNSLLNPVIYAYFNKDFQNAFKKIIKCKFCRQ

[7] = molecular target: T2, 5-hydroxytryptamine receptor 2B; experiment: Displacement of [3H]-LSD from human recombinant 5-HT2B receptor stably expressed in HEK cells at 10 uM after 90 mins by microbeta scintillation counting method relative to control; assay type: cell-based
Outline: (§3)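 Radioligand binding run by the NIMH Psychoactive Drug Screening Program. […] Otherwise Ki comes from sigmoidal curve fits of triplicate measurements in a single experiment, or is averaged over repeated experiments each run in triplicate.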

[8] = molecular target: T1, Sigma intracellular receptor 2; experiment: Displacement of […] from human recombinant sigma2 receptor expressed in HEKT cells at 10 uM after 90 mins by microbeta scintillation counting method relative to control; assay type: cell-based; outline: as §3
661W [9] = experiment: Cytoprotective activity in mouse 661W cells assessed as inhibition of t-BHP induced oxidative stress by measuring increase in cell viability at 50 to 100 uM after 24 hrs by MTT assay (Rvb < 50%); assay type: functional, cell-based
661W [10] = experiment: Cytoprotective activity in mouse 661W cells assessed as reduction in tBHP-induced ROS level at 20 to 50 uM after 2 hrs by […] fluorescent microscopic analysis; assay type: functional, cell-based
Outline: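 661W cells seeded on coverslips for 18 h, then exposed 2 h to 55 μM tBHP with or without test agent or (+)-pentazocine. ROS are detected with CellROX green dye by epifluorescence, with DAPI marking nuclei. Fluorescence intensity is quantified as mean ± SD from three independent experiments, each run in duplicate.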

Homo sapiens [11] = species on record: Homo sapiens; experiment: Selectivity index, ratio of Ki for human recombinant 5-HT2B receptor to Ki for human recombinant sigma1 receptor
Homo sapiens [12] = species on record: Homo sapiens; experiment: Selectivity index, ratio of Ki for human recombinant sigma2 receptor to Ki for human recombinant sigma1 receptor; outline: as §2

Sigma non-opioid intracellular receptor 1, sequence (Q99720 whole entry): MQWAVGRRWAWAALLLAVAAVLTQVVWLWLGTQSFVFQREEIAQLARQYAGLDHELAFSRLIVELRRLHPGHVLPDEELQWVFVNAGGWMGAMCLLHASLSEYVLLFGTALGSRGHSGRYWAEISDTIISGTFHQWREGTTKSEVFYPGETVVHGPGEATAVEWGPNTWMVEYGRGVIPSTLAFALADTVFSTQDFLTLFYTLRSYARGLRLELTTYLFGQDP
5-hydroxytryptamine receptor 7, sequence (P34969 whole entry): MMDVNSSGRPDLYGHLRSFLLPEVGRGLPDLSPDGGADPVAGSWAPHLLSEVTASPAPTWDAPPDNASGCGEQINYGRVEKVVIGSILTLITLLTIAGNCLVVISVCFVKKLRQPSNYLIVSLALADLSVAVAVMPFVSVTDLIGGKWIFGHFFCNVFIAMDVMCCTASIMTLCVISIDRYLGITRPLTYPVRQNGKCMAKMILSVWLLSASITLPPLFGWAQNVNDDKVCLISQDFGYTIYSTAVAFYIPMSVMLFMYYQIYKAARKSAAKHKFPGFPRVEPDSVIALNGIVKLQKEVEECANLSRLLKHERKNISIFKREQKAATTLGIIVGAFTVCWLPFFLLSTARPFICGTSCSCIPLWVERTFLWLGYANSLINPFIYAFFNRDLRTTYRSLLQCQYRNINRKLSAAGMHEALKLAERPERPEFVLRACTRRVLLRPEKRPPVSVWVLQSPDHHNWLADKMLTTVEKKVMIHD
T2 sequence (P41595 whole entry): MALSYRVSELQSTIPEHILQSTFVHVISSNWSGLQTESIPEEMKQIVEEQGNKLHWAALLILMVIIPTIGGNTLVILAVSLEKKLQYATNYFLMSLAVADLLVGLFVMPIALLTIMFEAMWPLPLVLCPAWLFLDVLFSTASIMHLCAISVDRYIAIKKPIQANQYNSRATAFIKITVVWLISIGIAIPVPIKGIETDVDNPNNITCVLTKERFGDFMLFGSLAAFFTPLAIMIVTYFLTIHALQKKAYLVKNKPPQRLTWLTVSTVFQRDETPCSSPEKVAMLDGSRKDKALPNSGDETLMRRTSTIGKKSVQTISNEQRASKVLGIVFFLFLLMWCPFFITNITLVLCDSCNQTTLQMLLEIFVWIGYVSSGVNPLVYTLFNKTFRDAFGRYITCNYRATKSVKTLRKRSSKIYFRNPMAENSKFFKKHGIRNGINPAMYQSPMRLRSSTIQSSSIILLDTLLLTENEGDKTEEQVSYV
T1 sequence (Q5BJF2 whole entry): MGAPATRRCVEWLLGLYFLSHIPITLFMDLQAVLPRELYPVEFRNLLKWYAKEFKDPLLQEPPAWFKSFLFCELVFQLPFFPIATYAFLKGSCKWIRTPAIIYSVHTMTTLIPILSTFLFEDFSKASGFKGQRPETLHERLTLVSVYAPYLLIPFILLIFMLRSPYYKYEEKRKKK

| SMILES | Ki [1] [nM] | Ki [2] [nM] | Ki ([3]; read-out: pKi (converted)) [nM] | Ki ([4]; read-out: pKi (converted)) [nM] | Ki [6] [nM] | other results |
| --- | --- | --- | --- | --- | --- | --- |
| Cc1cc(C)c2c(c1)OC[C@@]1(C)NCC[C@@H]21 (racemic) | 1260 | 316 | 79.4 | 63.1 | – | – |
| CC[C@H]1c2ccc3ccccc3c2OC[C@@]1(C)N (racemic) | 1000 | 316 | – | 3160 | 2510 | Ratio Ki (Homo sapiens [5]): 150; Ki ([3]; read-out: Ki): 3.5 nM |
| CC(=O)N1CC[C@H]2c3cccc(-c4ccccc4)c3OC[C@]21C (racemic) | – | 1260 | 501 | – | – | – |
| CN1CC[C@H]2c3cccc(-c4ccccc4)c3OC[C@]21C (racemic) | 20 | 316 | 251 | 50.1 | 200 | – |
| C[C@@]12COc3cc(O)ccc3[C@@H]1CCN2 (racemic) | – | 1000 | > 10000 | > 10000 | – | inhibition [7]: < 50% |
| CC(=O)N1CC[C@H]2c3ccccc3N(c3ccccc3)C[C@]21C (racemic) | – | 1260 | > 10000 | – | – | inhibition [7]: < 50% |
| COc1ccc2c(c1)[C@@H]1CCN[C@]1(C)CO2 (racemic) | 200 | 3160 | 631 | 126 | – | – |
| CC[C@H]1c2ccc(O)cc2OC[C@@]1(C)N (racemic) | – | > 10000 | > 10000 | > 10000 | – | inhibition [7]: < 50%; inhibition [8]: < 50% |
| CC(C)=CCN1CC[C@]2(C)c3cc(O)ccc3C[C@H]1[C@H]2C | – | – | – | – | – | Activity (661W [9]): Active; inhibition (661W [10]): Active |
| CC(=O)N1CC[C@H]2c3ccc(O)cc3OC[C@]21C (racemic) | – | > 10000 | > 10000 | > 10000 | – | inhibition [7]: < 50%; inhibition [8]: < 50% |
| CN1CC[C@H]2c3ccccc3N(c3ccccc3)C[C@]21C (racemic) | 2.69 | 158 | 200 | 162 | 200 | – |
| C[C@@]12COc3c(-c4ccccc4)cccc3[C@@H]1CCN2 (racemic) | 23.4 | 126 | 158 | 39.8 | 200 | – |
| C[C@@]12CN(c3ccc(Br)cc3)c3ccc(Br)cc3[C@@H]1CCN2 (racemic) | 200 | 79.4 | 316 | 158 | – | – |
| CN1CC[C@H]2c3ccc(O)cc3OC[C@]21C (racemic) | – | 3980 | 1000 | 50.1 | – | – |
| CC[C@H]1c2c(ccc3ccccc23)OC[C@@]1(C)N (racemic) | 692 | 2000 | – | 1000 | 316 | Ki ([3]; read-out: Ki): 20 nM |
| C[C@@]12COc3ccc(-c4ccccc4)cc3[C@@H]1CCN2 (racemic) | 1000 | 79.4 | 251 | 12.6 | – | – |
| C[C@@]12COc3cc(OCc4ccccc4)ccc3[C@@H]1CCN2 (racemic) | – | 100 | 126 | 7.94 | – | – |
| CC[C@H]1c2cc(OC)ccc2OC[C@@]1(C)N (racemic) | – | > 10000 | 251 | 398 | 2510 | inhibition [8]: < 50% |
| CC[C@H]1c2cc(-c3ccccc3)ccc2OC[C@@]1(C)N (racemic) | – | 316 | 126 | – | 2000 | Ratio Ki (Homo sapiens [11]): 10; Ki ([4]; read-out: Ki): 16 nM; Ratio Ki (Homo sapiens [12]): > 200 |
| Cc1ccc(N2C[C@@]3(C)NCC[C@H]3c3cc(C)ccc32)cc1 (racemic) | 200 | 316 | 316 | 251 | – | – |
| C[C@@]12COc3c(Br)cccc3[C@@H]1CCN2 (racemic) | 398 | 631 | 20 | 501 | 1000 | – |
